Results reported in ChEMBL document CHEMBL2380239, “Novel ROS-activated agents utilize a tethered amine to selectively target acute myeloid leukemia” (Bioorg Med Chem Lett, 2013).
Values belong to the molecule of their own block, whether it stands above or below them.

Key:
HeLa = assay: Cytotoxicity against human HeLa cells after 48 hrs by MTT assay; type: functional, cell-based
[1] = Therapeutic index, ratio of IC50 for human CD34-positive blood stem/progenitor cells to IC50 for human MA9.3 cells; settings: CD34-positive blood stem/progenitor cells versus MA9.3 cells, read-out: Ratio IC50
In short: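 Cytotoxicity was measured in parallel on non-cancerous human CD34+ blood stem/progenitor cells (UCB) and on the MA9.3 AML line, which was made by introducing the MLL-AF9 oncogene into human CD34+ cells. The index is IC50 in CD34+ cells divided by IC50 in MA9.3, reported as mean ± error.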

[2] = Cytotoxicity against human MA9.3 cells after 48 hrs by MTT assay; type: functional, cell-based
In short: (§1)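 Non-transformed human CD34+ blood stem/progenitor cells from umbilical cord blood were run alongside MA9.3, an AML line made by introducing the MLL-AF9 oncogene into human CD34+ cells. IC50 was determined on each cell type. Therapeutic index is the ratio between the MA9.3 and CD34+ IC50 values.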

[3] = Cytotoxicity against human CD34-positive blood stem/progenitor cells after 48 hrs by MTT assay; type: cell-based; in short: as §1
MDA-MB-468 = assay: Growth inhibition of human MDA-MB-468 cells after 48 hrs by sulforhodamine B assay; type: functional; settings: MDA-MB-468, 48 h
In short: (§2)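 Run in the National Cancer Institute 60-cell-line panel screen. Viability was read by sulforhodamine B staining of total protein content, so it reflects cell number rather than metabolic activity. Values are reported as GI50.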

T47D = assay: Growth inhibition of human T47D cells after 48 hrs by sulforhodamine B assay; type: functional
In short: (§3)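 Run within the National Cancer Institute 60-cell-line panel. Viability was read by sulforhodamine B staining of total cellular protein, as a measure of cell number rather than metabolic activity. GI50 values were taken from the panel data.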

Hs-578T = assay: Growth inhibition of human Hs578T cells after 48 hrs by sulforhodamine B assay; type: functional; in short: as §2
BT-549 = assay: Growth inhibition of human BT549 cells after 48 hrs by sulforhodamine B assay; type: functional; settings: BT-549, 48 h; in short: as §2
MDA-MB-231 = assay: Growth inhibition of human MDA-MB-231 cells after 48 hrs by sulforhodamine B assay; type: functional; settings: MDA-MB-231, 48 h; in short: as §2
MCF7 = assay: Growth inhibition of human MCF7 cells after 48 hrs by sulforhodamine B assay; type: functional; settings: MCF7, 48 h; in short: as §2
DU-145 = assay: Growth inhibition of human DU145 cells after 48 hrs by sulforhodamine B assay; type: functional; settings: DU-145, 48 h; in short: as §2
PC-3 = assay: Growth inhibition of human PC3 cells after 48 hrs by sulforhodamine B assay; type: functional; settings: PC-3, 48 h; in short: as §2
UO-31 = assay: Growth inhibition of human UO31 cells after 48 hrs by sulforhodamine B assay; type: functional; settings: UO-31, 48 h; in short: as §3
SN12C = assay: Growth inhibition of human SN12C cells after 48 hrs by sulforhodamine B assay; type: functional; in short: as §3
RXF 393 = assay: Growth inhibition of human RXF393 cells after 48 hrs by sulforhodamine B assay; type: functional; settings: RXF 393, 48 h; in short: as §2
CAKI-1 = assay: Growth inhibition of human CAKI-1 cells after 48 hrs by sulforhodamine B assay; type: functional; settings: CAKI-1, 48 h; in short: as §2
A498 = assay: Growth inhibition of human A498 cells after 48 hrs by sulforhodamine B assay; type: functional; settings: A498, 48 h; in short: as §2
ACHN = assay: Growth inhibition of human ACHN cells after 48 hrs by sulforhodamine B assay; type: functional; in short: as §2
SK-OV-3 = assay: Growth inhibition of human SKOV3 cells after 48 hrs by sulforhodamine B assay; type: functional; settings: SK-OV-3, 48 h; in short: as §2
786-0 = assay: Growth inhibition of human 786-0 cells after 48 hrs by sulforhodamine B assay; type: functional; settings: 786-0, 48 h; in short: as §2
[4] = Growth inhibition of human NCI-ADR-RES cells after 48 hrs by sulforhodamine B assay; type: functional; in short: as §2
OVCAR-4 = assay: Growth inhibition of human OVCAR4 cells after 48 hrs by sulforhodamine B assay; type: functional; settings: OVCAR-4, 48 h; in short: as §2
OVCAR-5 = assay: Growth inhibition of human OVCAR5 cells after 48 hrs by sulforhodamine B assay; type: functional; settings: OVCAR-5, 48 h; in short: as §2
IGROV-1 = assay: Growth inhibition of human IGROV1 cells after 48 hrs by sulforhodamine B assay; type: functional; settings: IGROV-1, 48 h; in short: as §2
OVCAR-3 = assay: Growth inhibition of human OVCAR3 cells after 48 hrs by sulforhodamine B assay; type: functional; settings: OVCAR-3, 48 h; in short: as §2
UACC-257 = assay: Growth inhibition of human UACC257 cells after 48 hrs by sulforhodamine B assay; type: functional; settings: UACC-257, 48 h; in short: as §3
UACC-62 = assay: Growth inhibition of human UACC62 cells after 48 hrs by sulforhodamine B assay; type: functional; settings: UACC-62, 48 h; in short: as §3
SK-MEL-28 = assay: Growth inhibition of human SK-MEL-28 cells after 48 hrs by sulforhodamine B assay; type: functional; settings: SK-MEL-28, 48 h; in short: as §2
SK-MEL-5 = assay: Growth inhibition of human SK-MEL-5 cells after 48 hrs by sulforhodamine B assay; type: functional; settings: SK-MEL-5, 48 h; in short: as §2
MDA-MB-435 = assay: Growth inhibition of human MDA-MB-435 cells after 48 hrs by sulforhodamine B assay; type: functional; settings: MDA-MB-435, 48 h; in short: as §2
SK-MEL-2 = assay: Growth inhibition of human SK-MEL-2 cells after 48 hrs by sulforhodamine B assay; type: functional; settings: SK-MEL-2, 48 h; in short: as §2
Malme-3M = assay: Growth inhibition of human MALME-3M cells after 48 hrs by sulforhodamine B assay; type: functional; in short: as §2
M14 = assay: Growth inhibition of human M14 cells after 48 hrs by sulforhodamine B assay; type: functional; settings: M14, 48 h; in short: as §2
U-251 = assay: Growth inhibition of human U251 cells after 48 hrs by sulforhodamine B assay; type: functional; settings: U-251, 48 h; in short: as §3
LOX IMVI = assay: Growth inhibition of human LOXIMVI cells after 48 hrs by sulforhodamine B assay; type: functional; in short: as §2
SNB-19 = assay: Growth inhibition of human SNB19 cells after 48 hrs by sulforhodamine B assay; type: functional; settings: SNB-19, 48 h; in short: as §3
SNB-75 = assay: Growth inhibition of human SNB75 cells after 48 hrs by sulforhodamine B assay; type: functional; settings: SNB-75, 48 h; in short: as §3
SF-295 = assay: Growth inhibition of human SF295 cells after 48 hrs by sulforhodamine B assay; type: functional; settings: SF-295, 48 h; in short: as §2
SF-539 = assay: Growth inhibition of human SF539 cells after 48 hrs by sulforhodamine B assay; type: functional; settings: SF-539, 48 h; in short: as §2
SW-620 = assay: Growth inhibition of human SW620 cells after 48 hrs by sulforhodamine B assay; type: functional; settings: SW-620, 48 h; in short: as §3
SF-268 = assay: Growth inhibition of human SF268 cells after 48 hrs by sulforhodamine B assay; type: functional; settings: SF-268, 48 h; in short: as §2
HT-29 = assay: Growth inhibition of human HT-29 cells after 48 hrs by sulforhodamine B assay; type: functional; settings: HT-29, 48 h; in short: as §2
KM12 = assay: Growth inhibition of human KM12 cells after 48 hrs by sulforhodamine B assay; type: functional; settings: KM12, 48 h; in short: as §2
HCT-15 = assay: Growth inhibition of human HCT15 cells after 48 hrs by sulforhodamine B assay; type: functional; settings: HCT-15, 48 h; in short: as §2
HCT-116 = assay: Growth inhibition of human HCT116 cells after 48 hrs by sulforhodamine B assay; type: functional; settings: HCT-116, 48 h; in short: as §2
COLO 205 = assay: Growth inhibition of human COLO205 cells after 48 hrs by sulforhodamine B assay; type: functional; settings: COLO 205, 48 h; in short: as §2
[5] = Growth inhibition of human HCC2998 cells after 48 hrs by sulforhodamine B assay; type: functional; settings: HCC 2998, 48 h; in short: as §2
NCI-H460 = assay: Growth inhibition of human NCI-H460 cells after 48 hrs by sulforhodamine B assay; type: functional; settings: NCI-H460, 48 h; in short: as §2
NCI-H522 = assay: Growth inhibition of human NCI-H522 cells after 48 hrs by sulforhodamine B assay; type: functional; settings: NCI-H522, 48 h; in short: as §2
NCI-H322M = assay: Growth inhibition of human NCI-H322M cells after 48 hrs by sulforhodamine B assay; type: functional; in short: as §2
NCI-H23 = assay: Growth inhibition of human NCI-H23 cells after 48 hrs by sulforhodamine B assay; type: functional; settings: NCI-H23, 48 h; in short: as §2
HOP-92 = assay: Growth inhibition of human HOP92 cells after 48 hrs by sulforhodamine B assay; type: functional; settings: HOP-92, 48 h; in short: as §2
NCI-H226 = assay: Growth inhibition of human NCI-H226 cells after 48 hrs by sulforhodamine B assay; type: functional; settings: NCI-H226, 48 h; in short: as §2
[6] = Growth inhibition of human EKVX cells after 48 hrs by sulforhodamine B assay; type: functional; in short: as §2
HOP-62 = assay: Growth inhibition of human HOP62 cells after 48 hrs by sulforhodamine B assay; type: functional; settings: HOP-62, 48 h; in short: as §2
RPMI-8226 = assay: Growth inhibition of human RPMI8226 cells after 48 hrs by sulforhodamine B assay; type: functional; settings: RPMI-8226, 48 h; in short: as §2
SR = assay: Growth inhibition of human SR cells after 48 hrs by sulforhodamine B assay; type: functional; in short: as §3
MOLT-4 = assay: Growth inhibition of human MOLT4 cells after 48 hrs by sulforhodamine B assay; type: functional; settings: MOLT-4, 48 h; in short: as §2

SMILES: CC(C)N(CCOc1ccc(O)cc1)c1ccccc1
IC50 (HeLa): 53 µM

GI50 (MDA-MB-468): 10 µM | GI50 (T47D): 10.2 µM | GI50 (BT-549): 6.6 µM | GI50 (MDA-MB-231): 0.9 µM | GI50 (MCF7): 2.2 µM | GI50 (DU-145): 3.2 µM | GI50 (PC-3): 6 µM | GI50 (ACHN): 0.4 µM | GI50 (SK-OV-3): 7.2 µM | GI50 (786-0): 3.6 µM | GI50 (OVCAR-4): 10.5 µM | GI50 (OVCAR-5): 11.5 µM | GI50 (OVCAR-3): 4.2 µM | GI50 (SK-MEL-28): 14.8 µM | GI50 (SK-MEL-5): 2.6 µM | GI50 (MDA-MB-435): 2.6 µM | GI50 (SK-MEL-2): 11.8 µM | GI50 (U-251): 3 µM | GI50 (SW-620): 10 µM | GI50 (HT-29): 14.5 µM | GI50 (HCT-15): 10 µM | GI50 (HCT-116): 4.1 µM | GI50 (COLO 205): 20 µM | GI50 (NCI-H460): 2.2 µM | GI50 (NCI-H522): 2 µM | GI50 (NCI-H322M): 11 µM | GI50 (NCI-H23): 2.1 µM | GI50 (NCI-H226): 11.2 µM | GI50 (RPMI-8226): 3.8 µM | GI50 (MOLT-4): 1.3 µM
SMILES: Oc1ccc(OCCN(CCOc2ccc(O)cc2)c2ccccc2)cc1
selectivity ratio [1]: 5.3 | IC50 [2]: 3 µM | IC50 [3]: 16 µM | GI50 (Hs-578T): 14.5 µM | GI50 (UO-31): 1.5 µM | GI50 (SN12C): 4.7 µM | GI50 (RXF 393): 2.6 µM | GI50 (CAKI-1): 0.4 µM | GI50 (A498): 5.3 µM | GI50 [4]: 1.2 µM | GI50 (IGROV-1): 3.6 µM | GI50 (UACC-257): 12.6 µM | GI50 (UACC-62): 2.9 µM | GI50 (Malme-3M): 2.2 µM | GI50 (M14): 1.6 µM | GI50 (LOX IMVI): 2.2 µM | GI50 (SNB-19): 11.2 µM | GI50 (SNB-75): 5.3 µM | GI50 (SF-295): 2.1 µM | GI50 (SF-539): 2.8 µM | GI50 (SF-268): 3.2 µM | GI50 (KM12): 4.7 µM | GI50 [5]: 4.7 µM | GI50 (HOP-92): 3.7 µM | GI50 [6]: 5.8 µM | GI50 (HOP-62): 8.9 µM | GI50 (SR): 0.5 µM | IC50 (HeLa): 11 µM
